This is an account of results in ChEMBL document CHEMBL3616436, “Synthesis, cytotoxicity and antimicrobial activity of thiourea derivatives incorporating 3-(trifluoromethyl)phenyl moiety” (Eur J Med Chem, 2015).

Values after ≈ are worked out from the molar mass of the structure shown. Active and inactive are the calls of the source. The calls are words filed in the database; no cut-off is given here.

For test [1], the system named is Staphylococcus epidermidis. Briefly: Antimicrobial activity against hospital methicillin-resistant Staphylococcus epidermidis 31/04 after 18 hrs by twofold serial microdilution method. Format: functional. The following applies: 31/04, 18 h. Put shortly: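 Twofold serial microdilution in Mueller-Hinton broth. Compound stock was made in DMSO and diluted in sterile water. Tested range was 0.125–512 µg/mL. Final inoculum was 10^5 CFU/mL. Plates were incubated 18 h at 35 °C. MIC is the lowest concentration preventing visible growth.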
In general terms: In broth dilution the organism is exposed to a series of concentrations in liquid medium.

In test [2] the test system is Staphylococcus epidermidis. As to the kind of experiment: Ratio of ciprofloxacin MIC to compound MIC for hospital methicillin-resistant Staphylococcus epidermidis 151/04 after 18 hrs by twofold serial microdilution method. Format: functional. Put shortly:
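Ratio of MICs for ciprofloxacin and test agent, each from twofold serial broth microdilution in Mueller-Hinton broth following CLSI guidelines. DMSO stock was diluted in sterile water to 0.125–512 µg/mL, with a final inoculum of 10^5 CFU/mL.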

In test [3] the target is T1, Topoisomerase IV (Staphylococcus aureus) (UniProt P0C1U9+P0C1S7). Briefly: Inhibition of decatenation activity of DNA topoisomerase 4 in Staphylococcus aureus ATCC 29213 using kDNA as substrate at 1 to 4 ug/ml […] using ethidium bromide staining by agarose gel electrophoresis. Format: protein-complex assay.
The target of test [4] is T1, Topoisomerase IV (Staphylococcus aureus). Briefly: Inhibition of decatenation activity of DNA topoisomerase 4 in hospital methicillin-resistant Staphylococcus aureus 57/05 using kDNA as substrate at 1 to 4 ug/ml after 1 hr using ethidium bromide staining by agarose gel electrophoresis. Format: protein-complex assay.
Test [5] has the same target. As to the kind of experiment: Inhibition of decatenation activity of DNA topoisomerase 4 in hospital methicillin-resistant Staphylococcus aureus 79/05 using kDNA as substrate at 1 to 4 ug/ml after 1 hr using ethidium bromide staining by agarose gel electrophoresis. Format: protein-complex assay.
Test [6] has the same target. Briefly: Inhibition of decatenation activity of DNA topoisomerase 4 in hospital methicillin-resistant Staphylococcus aureus 80/05 using kDNA as substrate at 1 to 4 ug/ml after 1 hr using ethidium bromide staining by agarose gel electrophoresis. Format: protein-complex assay.
For test [7] the target is unchanged. Briefly: Inhibition of decatenation activity of DNA topoisomerase 4 in hospital methicillin-resistant Staphylococcus aureus 81/05 using kDNA as substrate at 1 to 4 ug/ml after 1 hr using ethidium bromide staining by agarose gel electrophoresis. Format: protein-complex assay.
For test [8], the target named is T2, DNA topoisomerase 4 (Staphylococcus epidermidis) (UniProt Q5HPI6+Q5HPI5). Briefly: Inhibition of decatenation activity of DNA topoisomerase 4 in hospital methicillin-resistant Staphylococcus epidermidis 31/04 using kDNA as substrate at 1 to 4 ug/ml after 1 hr using ethidium bromide staining by agarose gel electrophoresis. Format: protein assay.
Test [9] concerns the target T2, DNA topoisomerase 4 (Staphylococcus epidermidis). As to the kind of experiment: Inhibition of decatenation activity of DNA topoisomerase 4 in hospital methicillin-resistant Staphylococcus epidermidis 62/04 using kDNA as substrate at 1 to 4 ug/ml after 1 hr using ethidium bromide staining by agarose gel electrophoresis. Format: protein assay.
Test [10] has the same target. As to the kind of experiment: Inhibition of decatenation activity of DNA topoisomerase 4 in hospital methicillin-resistant Staphylococcus epidermidis 151/04 using kDNA as substrate at 1 to 4 ug/ml after 1 hr using ethidium bromide staining by agarose gel electrophoresis. Format: protein assay.
Test [11] deals with Staphylococcus epidermidis. As to the kind of experiment: Inhibition of biofilm formation in Staphylococcus epidermidis 63/04 after 24 hrs using MTT staining by spectrophotometer analysis. The settings on record: 63/04, 24 h. Format: functional, organism-based. Put shortly: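 Biofilm was grown for 24 h at 37 °C in TSB with 0.5% glucose from 10^7 CFU/mL inoculum, mixed 1:1 with compound. Final concentrations were 0.125–4 or 0.25–8 µg/ml. Wells were PBS-washed and MTT-stained for 2 h at 37 °C, solubilized in DMSO/glycine buffer and read at 554 nm. IC50 (50% inhibition of biofilm formation) was taken from the dose-response curve; quadruplicates.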

Test [12] has as its system Staphylococcus epidermidis. As to the kind of experiment: Inhibition of biofilm formation in Staphylococcus epidermidis ATCC 12228 at 4 ug/ml after 24 hrs using MTT staining by spectrophotometer analysis. Format: functional. The following applies: ATCC 12228, 24 h. The method in brief: (§1)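 Methicillin-resistant hospital isolates or ATCC strains of S. epidermidis were grown overnight in tryptone soy broth with 0.5% glucose. Inoculum of 10^7 CFU/mL was mixed 1:1 with compound in TSB-glucose and incubated 24 h at 37 °C. Non-adherent cells were washed off with PBS, and wells were stained with MTT (0.5% in PBS) for 2 h at 37 °C. Stain was solubilized in DMSO/glycine buffer and read at A554. Inhibition is relative to drug-free control; quadruplicates.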

Test [13] deals with Staphylococcus epidermidis. Briefly: Inhibition of biofilm formation in Staphylococcus epidermidis ATCC 35984 at 4 ug/ml after 24 hrs using MTT staining by spectrophotometer analysis. Format: functional. The settings on record: ATCC 35984, 24 h. The method in brief: as §1
Test [14] deals with WIL2-NS. As to the kind of experiment: Cytotoxicity against human WIL2-NS cells after 96 hrs by MTT assay. Format: functional. Put shortly: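 Leukaemia/lymphoma lines seeded at 1×10^5 cells/ml in RPMI-1640 with 10% FCS and penicillin/streptomycin; incubated with serial dilutions at 37°C, 5% CO2; viability by MTT after 96 h; value is concentration reducing proliferation by 50%, with untreated controls undergoing at least three rounds of multiplication.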
(In general: Formazan colour is commonly taken as a measure of viable cells.)

The target in test [15] is T2, DNA topoisomerase 4 (Staphylococcus epidermidis). Briefly: Inhibition of decatenation activity of DNA topoisomerase 4 in Staphylococcus epidermidis ATCC 35984 using kDNA as substrate at 32 ug/ml after 1 hr using ethidium bromide staining by agarose gel electrophoresis. Format: protein assay.
Test [16] has as its target T1, Topoisomerase IV (Staphylococcus aureus). Briefly: Inhibition of decatenation activity of DNA topoisomerase 4 in hospital methicillin-resistant Staphylococcus aureus 53/05 using kDNA as substrate at 32 ug/ml after 1 hr using ethidium bromide staining by agarose gel electrophoresis. Format: protein-complex assay.
Test [17] shares this target. As to the kind of experiment: Inhibition of decatenation activity of DNA topoisomerase 4 in hospital methicillin-resistant Staphylococcus aureus 57/05 using kDNA as substrate at 32 ug/ml after 1 hr using ethidium bromide staining by agarose gel electrophoresis. Format: protein-complex assay.
The target is the same in test [18]. Briefly: Inhibition of decatenation activity of DNA topoisomerase 4 in hospital methicillin-resistant Staphylococcus aureus 79/05 using kDNA as substrate at 32 ug/ml after 1 hr using ethidium bromide staining by agarose gel electrophoresis. Format: protein-complex assay.
For test [19] the target is unchanged. Briefly: Inhibition of decatenation activity of DNA topoisomerase 4 in hospital methicillin-resistant Staphylococcus aureus 522/11 using kDNA as substrate at 32 ug/ml after 1 hr using ethidium bromide staining by agarose gel electrophoresis. Format: protein-complex assay.
Test [20] concerns the target T2, DNA topoisomerase 4 (Staphylococcus epidermidis). Briefly: Inhibition of decatenation activity of DNA topoisomerase 4 in hospital methicillin-resistant Staphylococcus epidermidis 62/04 using kDNA as substrate at 32 ug/ml after 1 hr using ethidium bromide staining by agarose gel electrophoresis. Format: protein assay.
Test [21] has the same target. As to the kind of experiment: Inhibition of decatenation activity of DNA topoisomerase 4 in hospital methicillin-resistant Staphylococcus epidermidis 151/04 using kDNA as substrate at 32 ug/ml after 1 hr using ethidium bromide staining by agarose gel electrophoresis. Format: protein assay.
For test [22] the target is unchanged. The following applies: 16/04, at 32 µg/mL.
The target is the same in test [23]. The following applies: 24/04, at 32 µg/mL.

T2 sequence (Q5HPI5 whole entry, looked up): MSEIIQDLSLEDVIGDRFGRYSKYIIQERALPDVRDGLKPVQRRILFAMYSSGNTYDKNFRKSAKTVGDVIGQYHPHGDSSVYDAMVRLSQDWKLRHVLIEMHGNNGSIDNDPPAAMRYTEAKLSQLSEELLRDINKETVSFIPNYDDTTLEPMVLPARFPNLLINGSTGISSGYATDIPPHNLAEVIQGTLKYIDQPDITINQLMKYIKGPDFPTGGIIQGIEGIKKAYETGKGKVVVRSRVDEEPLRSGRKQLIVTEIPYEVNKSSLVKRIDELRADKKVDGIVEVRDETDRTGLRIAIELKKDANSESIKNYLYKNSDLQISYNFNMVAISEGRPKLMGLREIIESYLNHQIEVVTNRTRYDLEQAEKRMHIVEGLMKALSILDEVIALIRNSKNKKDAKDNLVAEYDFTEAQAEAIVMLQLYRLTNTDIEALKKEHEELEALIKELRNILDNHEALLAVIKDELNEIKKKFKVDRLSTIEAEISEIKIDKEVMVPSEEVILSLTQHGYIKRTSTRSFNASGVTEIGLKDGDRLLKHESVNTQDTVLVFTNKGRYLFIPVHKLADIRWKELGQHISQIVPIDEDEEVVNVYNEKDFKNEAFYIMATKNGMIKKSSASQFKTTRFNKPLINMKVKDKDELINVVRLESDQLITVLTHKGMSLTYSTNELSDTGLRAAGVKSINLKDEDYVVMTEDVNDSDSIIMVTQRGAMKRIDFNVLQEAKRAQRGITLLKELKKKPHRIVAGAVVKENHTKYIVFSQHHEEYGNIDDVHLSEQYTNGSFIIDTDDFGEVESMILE
T2 sequence (Q5HPI6 whole entry, looked up): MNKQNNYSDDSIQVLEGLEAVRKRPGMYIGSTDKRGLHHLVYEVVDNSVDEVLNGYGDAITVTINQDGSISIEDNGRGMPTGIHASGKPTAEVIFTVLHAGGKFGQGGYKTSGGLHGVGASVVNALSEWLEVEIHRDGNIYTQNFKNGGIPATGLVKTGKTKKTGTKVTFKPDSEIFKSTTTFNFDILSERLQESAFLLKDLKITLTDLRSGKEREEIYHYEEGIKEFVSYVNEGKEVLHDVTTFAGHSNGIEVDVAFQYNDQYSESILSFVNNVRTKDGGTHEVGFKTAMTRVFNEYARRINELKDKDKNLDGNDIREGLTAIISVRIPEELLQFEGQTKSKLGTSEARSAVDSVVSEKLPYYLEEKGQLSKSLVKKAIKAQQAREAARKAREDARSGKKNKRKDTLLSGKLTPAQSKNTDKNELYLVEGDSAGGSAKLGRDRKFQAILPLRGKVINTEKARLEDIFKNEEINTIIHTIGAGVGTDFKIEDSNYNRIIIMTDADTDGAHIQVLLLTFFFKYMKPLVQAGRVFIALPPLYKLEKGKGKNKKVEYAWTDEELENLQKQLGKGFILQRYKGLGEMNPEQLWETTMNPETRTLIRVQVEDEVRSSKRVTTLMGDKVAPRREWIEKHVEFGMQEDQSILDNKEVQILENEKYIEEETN

Consider `FC(F)(F)c1cccc(NC(=S)NCCc2ccccc2)c1`, for which the MIC – broadly, the lowest concentration that inhibits growth of the organism – in [1] is 16 µg/mL (≈ 49.3 µM). Also, the Ratio in test [2] is given as 128.
Turning to `Fc1ccc(NC(=S)Nc2cccc(C(F)(F)F)c2)cc1Cl`, the inhibition entry in test [3], in test [4], in test [5], in test [6], in test [7] and in [8] was “Active” throughout. In addition, the inhibition entry in test [9], in test [10], in [15], in test [16], in test [17] and in [18] was “Active” each time. Besides, the inhibition result in test [19], in test [20], in test [21], in test [22] and in test [23] was “Active” throughout. The IC50 (in general, the concentration that inhibits the measured activity by half) in test [11] amounted to 2.39 µg/mL (≈ 6.85 µM). In addition, the inhibition (in general, the percentage by which the read-out fell short of the control) at 4 µg/mL was 95.2% in test [12] and 84% in test [13]. The CC50 (usually the concentration at which the toxic effect on the cells reaches its halfway point) in [14] was determined as 9 µM. It took 1 µg/mL (≈ 2.87 µM) to inhibit growth in test [1] (MIC). The Ratio in test [2] came to 128.
`FC(F)(F)c1cccc(NC(S)=NCc2ccccc2)c1` displayed an MIC in test [1] of 16 µg/mL (≈ 51.6 µM). For the same compound, the Ratio in [2] was 128.
In test [14], `FC(F)(F)c1cccc(NC(=S)Nc2ccc(Cl)cc2)c1` showed a CC50 of 13 µM. For the same compound, in test [1], 16 µg/mL (≈ 48.4 µM) was the least that counted as inhibitory (MIC). Also, the Ratio in test [2] is 128.
In the case of `FC(F)(F)c1cccc(NC(=S)Nc2cccc(Br)c2)c1`, the inhibition result in test [3], in test [4], in [5], in test [6], in test [7] and in [8] was “Active” throughout. Moreover, the inhibition result in test [9], in test [10], in test [15], in test [16], in test [17] and in test [18] was “Active” throughout. Further, the inhibition entry in [19], in [20], in [21], in test [22] and in test [23] was “Active” in each case. In test [11], this compound yielded an IC50 of 5 µg/mL (≈ 13.3 µM). The inhibition at 4 µg/mL in test [12] was determined as 87%; in test [13], 46.8%. In test [14], half-maximal cytotoxicity (CC50) was put at 9.9 µM. This compound also gave an MIC in test [1] of 2 µg/mL (≈ 5.33 µM). Moreover, in test [2], the Ratio came to 128.
As for `FC(F)(F)c1cccc(NC(S)=Nc2ccc(Cl)c(Cl)c2)c1`, the CC50 in test [14] is 8 µM. In test [1], this compound showed an MIC of 1 µg/mL (≈ 2.74 µM). In addition, the Ratio in test [2] is 128.
Regarding `Fc1cccc(NC(=S)Nc2cccc(C(F)(F)F)c2)c1`, it took 8 µg/mL (≈ 25.5 µM) to inhibit growth in test [1] (MIC). Further, the Ratio in [2] is reported as 128.
For `O=C(O)c1cn(C2CC2)c2cc(N3CCNCC3)c(F)cc2c1=O` [CIPROFLOXACIN], the inhibition entry in test [3], in test [4], in test [5], in test [6], in test [7] and in test [8] was “Active” in each case. Besides, the inhibition result in test [9], in test [10], in test [15], in test [16], in [17] and in test [18] was “Active” in each case. Further, the inhibition entry in test [19], in [20], in test [21], in test [22] and in [23] was “Active” each time. This compound also returned an IC50 in [11] of 7.14 µg/mL (≈ 21.5 µM). Moreover, the inhibition at 4 µg/mL was determined as 21.3% in test [12] and 45.4% in [13]. Besides, the lowest concentration to inhibit growth in [1] (MIC) was 64 µg/mL (≈ 193 µM).
